Compound activity (PubChem)
Only some compounds are listed: those with a hit (about 2.1% of all), similar ones and a draw of the others.
MT stabilizer: microtubule stabilizers in HeLa cells. actives 0.83% (n = 200,000). AID 2205. HeLa tubulin immunostaining HCS, 24 h; share of cells brighter than vehicle mean+2SD. % tubulin-high responders, % at 10 µM;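 active = plate Z-score above 3 for both tubulin-high and condensed-nucleus cell shares, with cell loss under 80%, at 10 µM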;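 note: anti alpha tubulin signal scored within the nucleus-defined area of each cell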
b-catenin transl: alters nuclear translocation of beta-catenin in HeLa cells; immunofluorescence imaging; nuclear translocation activity, % at 5 µM; actives 0.3% (n = 190,000); AID 1665;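 active = nuclear translocation activity above 50% at 5 µM, with a well cell count of 50 or more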;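 note: per-cell ratio of nuclear to cytoplasmic median beta-catenin stain intensity; plate controls were DMSO negative control for no effect and GSK-3 inhibitor IX positive control for full effect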
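Test system: HeLa cells, endogenous beta-catenin; Compound: single 5 µM dose plus 0.02–20 µM confirmation series; Times: compound exposure 24 h at 37°C; Signal: fluorescence imaging of beta-catenin antibody stain plus DAPI; Read-out: % activation, nuclear-to-cytoplasmic median beta-catenin signal ratio per cell.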
Dynein cargo inh: dynein cargo transport inhibition. 3617.4 mouse cells, GR-EGFP nuclear translocation imaging; test concentration mostly 20 µM; stimulated with dexamethasone, 1 µM; active compounds read low. z-score, hits read low. actives 0.47% (n = 220,000). AID 1381;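 active = plate z-score of nuclear minus cytoplasmic receptor signal below a set negative limit, without overly bright fluorescence or cell loss, cut at about -3.5 in these data, passing the limit was not always enough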;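 note: z-score of nuclear minus cytoplasmic ring GR-EGFP intensity difference per well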
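Buffer or medium: tet-free medium with charcoal-stripped serum / Also added: dexamethasone agonist, 1.0 µM final, for 30 min / Timing: induction 48 h, compound 1 h, agonist 30 min / Measured by: high-content fluorescence imaging after fixation / Read-out: nuclear-to-cytoplasmic GR-EGFP distribution per well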
Autophagy mod: modulators of autophagy; actives 0.98% (n = 190,000); calls only at 10 µM (by protocol); MEF GFP-LC3 puncta imaging; test concentration mostly 10 µM;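 active = percentage of spot-positive cells more than 3 SD above its plate mean, without a fluorescence outlier flag or 80% toxicity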;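 note: spot-positive cell cutoff set from DMSO-treated cells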
Hsp70 act: switches on Hsp70 transcription. HeLa Hsp70 promoter luciferase reporter, luminescence; scaled: vehicle 0, proteasome-inhibitor control 100%. activation, % at 10 µM. actives 0.04% (n = 200,000);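 active = activation above the mean across all tested compounds plus 3 SD, cutoff set per campaign, cut at about 5.5% in these data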;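 note: 100% = MG132 at 30 µM as the positive control and 0% = DMSO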
Active calls of the source: *; i = inactive; . = no result given; + = active, no number.

SMILES | MT stabilizer | b-catenin transl | Dynein cargo inh | Autophagy mod | Hsp70 act
CCOC(=O)N/N=C/c1cc(C)n(-c2cccc3ccccc23)c1C | 21* | 9 | 0.49 | i | 0
O=C(/C(=C\c1ccccc1)c1nc2ccccc2[nH]1)c1ccc(Cl)cc1 | 22* | 1 | -2.4 | i | 0
CC(C)C(=O)N1CCN(c2ccc(NC(=O)c3ccc(Br)o3)cc2)CC1 | 4 | 0 | 0.31 | i | 0
C#CCSc1nc(=O)c2cccnc2n1-c1ccc(C)cc1 | . | 3 | 0.56 | . | .
Oc1ccccc1/C=N/Nc1cccc2cccnc12 | 2 | 0 | -0.58 | + | 1
COc1ccccc1NC(=O)Nc1ccccc1C(=O)NCCCN1CCOCC1 | . | 1 | -0.32 | . | .
Cc1c(/C=N/NC(=O)c2ccc3c(c2)OCO3)cnn1C | 3 | 3 | -1.6 | i | 0
C=CCn1c(SCC(=O)Nc2ccccc2OC)nnc1-c1ccccn1 | 24* | -1 | -0.22 | i | 0
O=c1[nH]c(SCc2ccc(Cl)cc2)nc2ccccc12 | 3 | 1 | -0.016 | i | 0
O=C(CSc1nnc(CCc2nc3ccccc3[nH]2)n1-c1ccccc1)NCc1ccco1 | 3 | -5 | -1.2 | + | 0
CCCCn1c(-c2nonc2N)nc2ccccc21 | 2 | 2 | 0.4 | i | 0
O=C(Cc1ccc(-n2cccc2)cc1)NCc1cccs1 | 29* | 165* | 0.28 | i | 0
Cc1cccc2cc(C(c3nnnn3Cc3ccccc3)N3CCCc4ccccc43)c(=O)[nH]c12 (stereo not drawn) | 3 | . | 1.4 | + | 0
CSc1cccc(NC(=S)N2CCCN(Cc3ccccc3F)C2)c1 | 4 | -3 | 1.3 | i | 0
O=C(O)CCCCNS(=O)(=O)/C=C/c1ccccc1 | 4 | -5 | 0.03 | i | -1
O=C(Cn1ncc(Cl)c(Cl)c1=O)NCC1CCCCC1 | 3 | 36 | -6.2* | i | 0
Cc1ccc(C(=O)N2CCN(c3cccc(Cl)c3)CC2)cc1C | 24* | 19 | -0.14 | i | 0
COc1cccc(-n2c(SCC(=O)Nc3cc(C)on3)nc3ccccc3c2=O)c1 | 2 | 1 | 1.7 | i | 1
CC(=O)Nc1ccc(C=C(C(C)=O)C(C)=O)cc1 | . | 0 | -1.8 | . | .
CCN(CC)c1ccc(NC(=O)c2cccc(F)c2)c(C)c1 | 37* | 26 | -0.18 | i | 0
CCOc1ccc2nc(N3CCC(C(=O)NCCCN4CCOCC4)CC3)sc2c1 | . | 0 | -0.095 | . | .
Nc1ccc(N2CCN(c3ccc(F)cc3)CC2)cc1 | 4 | -2 | 0.56 | i | 0
Cc1ccc(/C=N/NC(=O)c2ccoc2C)o1 | 2 | -5 | -0.19 | i | 0
Cc1c(CN2CCC(CO)(CCOc3ccccc3)CC2)[nH]c2c(Cl)cccc12 | 29* | 1 | -0.38 | i | 0
CN(C)c1cc(-c2ccccc2)nc(N)n1 | 13* | . | -0.24 | i | .
SMILES | MT stabilizer | b-catenin transl | Dynein cargo inh | Autophagy mod | Hsp70 act
CC(=O)c1c(C)[nH]c(C(=O)N2CCN(c3cc(Cl)ccc3C)CC2)c1C | 53* | . | -0.34 | i | 0
CCOc1ccccc1C1C2=C(COC2=O)Nc2cc3c(cc21)OCO3 (stereo not drawn) | 7 | 2 | -0.84 | i | 1
COC(=O)c1ccc(NC(=O)CN2CCN(c3ccc(Cl)cc3)CC2)cc1 | 3 | 1 | -0.062 | + | 0
COc1ccc(N2C(=O)CS/C2=N\C(=S)Nc2ccccc2)cc1 | . | -1 | 0.23 | . | .
CCN(CC)S(=O)(=O)c1ccc(C(=O)NCCN(C)C)cc1 | 3 | 0 | 1.5 | i | 0
COc1cc(OC)c(N(C)S(=O)(=O)c2cccc(C(=O)NC3=NCCS3)c2)cc1Cl | . | 0 | -0.1 | . | .
CCOC(=O)C(=O)N(CC)C1CCS(=O)(=O)C1 (stereo not drawn) | . | -1 | 1.7 | . | .
COc1cc(SC)ccc1C(=O)N1CCN(c2ccccc2OC)CC1 | 23* | 50* | 0.33 | i | 0
Cc1ccc(Cn2c(-n3nc(C)cc3C)nc3c2c(=O)[nH]c(=O)n3C)cc1 | 4 | -2 | 1.1 | i | 0
COCCN(CCOC)S(=O)(=O)c1ccc(C(=O)Nc2ccc([N+](=O)[O-])cc2OC)cc1 | 10 | 1 | -0.087 | i | 0
COc1ccc2cc(CN(C(=O)Nc3ccccc3OC)C3CCCC3)c(=O)[nH]c2c1 | 4 | 0 | -0.85 | i | -1
CC(=O)Oc1ccc(C2C3=C(CC(C)(C)CC3=O)Nc3cc4c(cc32)OCCO4)cc1 (stereo not drawn) | 4 | 0 | 0.51 | i | 0
Cc1ccc(S(=O)(=O)Oc2ccccc2/C=N/NC(N)=S)cc1 | 32 | 33 | -0.29 | + | 0
COc1ccc(C2CC(c3ccc4ccccc4c3)=NN2C(=O)CN2CCC(C(N)=O)CC2)cc1 (stereo not drawn) | 6 | 1 | -0.38 | i | 0
Cn1cc(/C=N/n2cnc3scc(-c4ccc(Cl)cc4)c3c2=O)c2ccccc21 | 13 | 187* | -0.38 | i | 0
O=C(Nc1ccc(Cl)cn1)c1cccc(F)c1 | 39* | 100* | 0.021 | i | 0
COc1cc(/C=C2\CC/C(=C\c3cc(OC)c(OC)c(OC)c3)C2=O)cc(OC)c1OC | 5 | . | 0.076 | i | 0
Cc1ccc2[nH]c(-c3cccc(F)c3)cc(=O)c2c1 | 27* | . | 0.12 | i | 2
Cc1ccc(SCc2cn3c(C)cc(C)nc3n2)cc1 | . | 0 | 0.39 | . | .
CCc1ccc2nc(NC(=O)c3cc(C)on3)sc2c1 | 38* | 36 | 0.25 | i | 0
CN1CCN(c2ccc(NC(=O)c3cccc(OCc4ccccc4)c3)cc2)CC1 | 3 | -1 | -1.1 | + | 0
N=C1S/C(=C\c2ccc(-c3cccc(Cl)c3)o2)C(=O)N1c1nccs1 | 4 | 2 | -0.88 | + | 0
C/C(=N\S(=O)(=O)c1ccc(C)cc1)N(C)C | . | -2 | 0.65 | . | .
N#C/C(=C\N1CCN(Cc2ccc3c(c2)OCO3)CC1)c1nc2ccccc2s1 | 6 | -5 | -1.3 | + | 0
CCc1sc2nc(SCC(=O)Nc3cc(C)on3)n(-c3cccc(OC)c3)c(=O)c2c1C | 6 | 0 | 1.3 | + | 0
O=C(N/N=C/c1ccc([N+](=O)[O-])o1)c1ccccc1NS(=O)(=O)c1cccs1 | . | 1 | -0.12 | . | .
Cc1ccc(CSc2nccc(-c3c(C)nc4ccccn34)n2)cc1 | . | 55* | 0.44 | . | .
